Experimental findings from ChEMBL document CHEMBL3779766, “Synthesis and biological evaluation of quinoline analogues of flavones as potential anticancer agents and tubulin polymerization inhibitors” (Eur J Med Chem, 2016) are described below.

The test system of test [1] is A2780. Description: Antiproliferative activity against cisplatin resistant human A2780 cells assessed as cell viability after 48 hrs by MTT assay. Type of test: functional, cell-based. Particulars: A2780, 48 h. In a few lines: (§1)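 Cancer cells were seeded at 5×10³ per well in RPMI complete medium. The next day the medium was replaced with a range of test concentrations, with a no-drug RPMI control. Plates ran 48 h at 37 °C, then MTT (4 mg/mL solution) was added for 3 h. Formazan was dissolved in DMSO and absorbance read at 540 nm. Triplicate determinations.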

Test [2] can be described thus: Antiproliferative activity against human MCF7/MX cells assessed as cell viability after 48 hrs by MTT assay. It is filed as functional, cell-based. The procedure, abridged:
as §1
A general note: Tetrazolium assays rely on reduction of a dye to a coloured formazan, in cell work by metabolically active cells.

The test system of test [3] is A2780. Description: Antiproliferative activity against human A2780 cells assessed as cell viability after 48 hrs by MTT assay. Particulars: A2780, 48 h. Type of test: functional, cell-based. The procedure, abridged: as §1
Test [4] has as its system A2780. Kind of test: Cell cycle arrest in cisplatin resistant human A2780 cells assessed as accumulation at G2/M phase at 3 uM after 24 hrs by propidium iodide staining based flow cytometry (reference value: 19.63%). Type of test: functional. (A flow cytometer gives signals particle by particle.)
A short description of test [5]: Cell cycle arrest in human MCF7/MX cells assessed as accumulation at G2/M phase at 3 uM after 72 hrs by propidium iodide staining based flow cytometry (reference value: 5.68%). Type of test: functional.
Test [6] deals with MCF7. Description: Cell cycle arrest in human MCF7 cells assessed as accumulation at G2/M phase at 3 uM after 72 hrs by propidium iodide staining based flow cytometry (reference value: 6.18%). Type of test: functional.
Test [7] deals with MCF7. Description: Antiproliferative activity against human MCF7 cells assessed as cell viability after 48 hrs by MTT assay. Particulars: MCF7, 48 h. It is filed as functional, cell-based. The procedure, abridged:
as §1

Test [8] has as its target T1, Tubulin (Sus scrofa) (UniProt P02554+P02550). The conditions noted are these: 10 uM.
Test [9] has as its system A2780. Kind of test: Cell cycle arrest in human A2780 cells assessed as accumulation at G2/M phase at 3 uM after 24 hrs by propidium iodide staining based flow cytometry (reference value: 12.71%). Type of test: functional.
For test [10], the target named is T1, Tubulin (Sus scrofa). Description: Inhibition of porcine brain tubulin polymerization at 100 uM measured for 1 hr by fluorescence assay. In a few lines: (§2)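 Polymerization was tracked by a fluorescent reporter incorporating into microtubules (ex 360/em 420 nm) every 1 min for 1 h. Controls were paclitaxel 3 µM (stabilizer) and CA-4 10 µM (destabilizer).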

In test [11] the target is T1, Tubulin (Sus scrofa). Kind of test: Inhibition of porcine brain tubulin polymerization at 50 uM measured for 1 hr by fluorescence assay. The procedure, abridged: as §2
A short description of test [12]: Cell cycle arrest in human MCF7/MX cells assessed as accumulation at G2/M phase at 100 uM after 72 hrs by propidium iodide staining based flow cytometry (reference value: 5.68%). Type of test: functional.
Test [13] relates to A2780. Description: Cell cycle arrest in cisplatin resistant human A2780 cells assessed as accumulation at G2/M phase at 100 uM after 24 hrs by propidium iodide staining based flow cytometry (reference value: 19.63%). Type of test: functional.
For test [14], the system named is MCF7. Kind of test: Cell cycle arrest in human MCF7 cells assessed as accumulation at G2/M phase at 100 uM after 72 hrs by propidium iodide staining based flow cytometry (reference value: 6.18%). It is filed as functional.
Test [15] concerns A2780. Description: Cell cycle arrest in human A2780 cells assessed as accumulation at G2/M phase at 100 uM after 24 hrs by propidium iodide staining based flow cytometry (reference value: 12.71%). It is filed as functional.
Test [16] concerns A2780. Kind of test: Induction of apoptosis in cisplatin resistant human A2780 cells assessed as accumulation at sub G1 phase at 50 uM after 72 hrs by propidium iodide staining based flow cytometry. It is filed as functional, cell-based. The procedure, abridged: (§3)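 2.5×10⁵ cells were seeded in 6-well plates for 24 h, then treated for 72 h alongside a vehicle control (0.05% DMSO). Cells were ethanol-fixed (70%), then incubated 0.5 h at 37 °C with RNase A (1 mg/mL) plus propidium iodide. Flow cytometry (FL2) gave the percentage of cells in the sub-G1 region as the apoptotic fraction.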

Test [17] deals with A2780. Description: Induction of apoptosis in human A2780 cells assessed as accumulation at sub G1 phase at 50 uM after 72 hrs by propidium iodide staining based flow cytometry. Type of test: functional, cell-based. The procedure, abridged:
as §3

Test [18] deals with MCF7/MX. Description: Induction of apoptosis in human MCF7/MX cells assessed as accumulation at sub G1 phase at 50 uM after 72 hrs by propidium iodide staining based flow cytometry. It is filed as functional, cell-based. In a few lines:
as §3

Test [19] deals with A2780. Kind of test: Cell cycle arrest in human A2780 cells assessed as accumulation at G2/M phase at 50 uM after 24 hrs by propidium iodide staining based flow cytometry (reference value: 12.71%). It is filed as functional.
Test [20] has as its system MCF7. Kind of test: Induction of apoptosis in human MCF7 cells assessed as accumulation at sub G1 phase at 50 uM after 72 hrs by propidium iodide staining based flow cytometry. It is filed as functional, cell-based. In a few lines: as §3
Test [21] can be described thus: Cell cycle arrest in human MCF7/MX cells assessed as accumulation at G2/M phase at 50 uM after 72 hrs by propidium iodide staining based flow cytometry (reference value: 5.68%). Type of test: functional.
Test [22] deals with A2780. Description: Cell cycle arrest in cisplatin resistant human A2780 cells assessed as accumulation at G2/M phase at 50 uM after 24 hrs by propidium iodide staining based flow cytometry (reference value: 19.63%). It is filed as functional.
For test [23], the system named is MCF7. Kind of test: Cell cycle arrest in human MCF7 cells assessed as accumulation at G2/M phase at 50 uM after 72 hrs by propidium iodide staining based flow cytometry (reference value: 6.18%). Type of test: functional.

Each structure is given as a SMILES string. Active and inactive are the calls of the source. No cut-off for these calls is given here.

T1 sequence (P02550 whole entry, looked up): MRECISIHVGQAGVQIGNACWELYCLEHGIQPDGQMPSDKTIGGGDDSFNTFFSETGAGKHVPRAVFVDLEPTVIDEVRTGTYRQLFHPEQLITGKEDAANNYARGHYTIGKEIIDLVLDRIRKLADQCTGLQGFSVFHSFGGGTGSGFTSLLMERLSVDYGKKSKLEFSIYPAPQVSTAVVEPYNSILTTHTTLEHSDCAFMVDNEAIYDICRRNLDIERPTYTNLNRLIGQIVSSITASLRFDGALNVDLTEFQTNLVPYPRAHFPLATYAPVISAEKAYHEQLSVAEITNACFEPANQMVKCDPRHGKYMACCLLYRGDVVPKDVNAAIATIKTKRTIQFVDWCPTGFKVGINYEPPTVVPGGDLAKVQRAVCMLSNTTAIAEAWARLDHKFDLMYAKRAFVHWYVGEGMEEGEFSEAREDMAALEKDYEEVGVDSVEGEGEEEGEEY
T1 sequence (P02554 whole entry, looked up): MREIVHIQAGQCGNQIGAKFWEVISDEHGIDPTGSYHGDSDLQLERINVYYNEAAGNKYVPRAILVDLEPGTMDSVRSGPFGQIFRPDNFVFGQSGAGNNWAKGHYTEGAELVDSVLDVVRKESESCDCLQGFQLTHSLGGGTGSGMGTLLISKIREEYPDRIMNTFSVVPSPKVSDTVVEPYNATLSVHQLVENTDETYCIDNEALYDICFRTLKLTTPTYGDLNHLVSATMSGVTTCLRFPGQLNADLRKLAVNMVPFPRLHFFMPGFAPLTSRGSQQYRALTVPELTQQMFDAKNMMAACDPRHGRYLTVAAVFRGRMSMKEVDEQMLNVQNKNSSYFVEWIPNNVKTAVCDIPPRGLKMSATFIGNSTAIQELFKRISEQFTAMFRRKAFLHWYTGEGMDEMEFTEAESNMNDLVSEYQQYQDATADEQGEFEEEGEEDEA

By IC50 is commonly meant the point on the concentration scale where inhibition reaches its midpoint. With `COc1ccc(/C=C\c2cc(OC)c(OC)c(OC)c2)cc1O` [COMBRETASTATIN A4], the IC50 in [1] was 2.95 µM; in test [2], 2.97 µM; in test [3], 2.84 µM; in [7], 1.23 µM. Also, the Activity in test [4] amounted to 25.41%; in test [5], 43.2%; in test [6] it was 80.09%; in [9] it was 78.38%. The inhibition entry in test [8] is “Active”.

Take `COc1ccc(-c2cc(C(=O)O)c3c(OC)c(OC)c(OC)cc3n2)cc1`: in [10], the inhibition result was “Active”. Also, the half-maximal inhibitory concentration (IC50) in test [1], in test [2], in [3] and in test [7] was greater than 100 µM each time.

`COc1cc(-c2cc(C(=O)O)c3c(OC)c(OC)c(OC)cc3n2)cc(OC)c1OC`: the IC50 in test [1], in [2], in test [3] and in test [7] was greater than 100 µM each time.

`COc1ccc(-c2cc(CO)c3c(OC)c(OC)c(OC)cc3n2)cc1O`: the IC50 in test [1] is 43.3 µM; in [2], 21.5 µM; in [3], 29.6 µM; in test [7] it was 59.5 µM. In test [11], the inhibition result is “Active”.

`COc1cc(-c2cc(C(=O)O)c3c(OC)c(OC)c(OC)cc3n2)ccc1O`: the inhibition entry in test [10] is “Active”. Also, the IC50 in [1], in test [2], in test [3] and in test [7] was greater than 100 µM each time.

Turning to `COc1cc2nc(-c3ccc(O)cc3O)cc(C(=O)O)c2c(OC)c1OC`, the inhibition result in test [10] is “Active”. Moreover, the IC50 in test [1], in [2], in [3] and in test [7] was greater than 100 µM in each case.

For `COc1ccc(-c2cc(CO)c3c(OC)c(OC)c(OC)cc3n2)cc1OC`, the IC50 in [1] was 23.1 µM; in test [2], 37.1 µM; in [3], 7.98 µM; in [7], 60.7 µM. Further, the inhibition result in test [11] was “Active”.

As for `COc1ccc(-c2cc(C(=O)O)c3c(OC)c(OC)c(OC)cc3n2)cc1O`, in [10], the inhibition entry was “inactive”. For the same molecule, the Activity in test [12] came out at 3.74%; in test [13], 43.12%; in test [14], 8%; in [15], 62.15%. The 50% inhibitory concentration (IC50) in [1] is greater than 100 µM; in test [2], 98.5 µM; in test [3], 38.7 µM; in test [7] it was 56.3 µM.

Turning to `COc1cc(-c2cc(CO)c3c(OC)c(OC)c(OC)cc3n2)cc(OC)c1OC`, the outcome in [16], in [17], in [18] and in test [20] was Active. In addition, the half-inhibitory concentration (IC50) in test [1] stood at 8.15 µM; in [2] it was 14.1 µM; in test [3], 11.4 µM; in test [7] it was 16.3 µM. Besides, the Activity in test [19] stood at 79.59%; in test [21] it was 44.8%; in test [22], 62.31%; in test [23] it was 79.59%. Moreover, in test [11], the inhibition result was “Active”.

Take `COc1cc2nc(-c3ccc(O)cc3)cc(C(=O)O)c2c(OC)c1OC`: the IC50 in [1], in [2], in test [3] and in [7] was greater than 100 µM in each case.

On to `COc1ccc(-c2cc(C(=O)O)c3c(OC)c(OC)c(OC)cc3n2)cc1OC`, for which the IC50 in test [1], in test [2], in [3] and in test [7] was greater than 100 µM throughout.

On to `COc1ccc(-c2cc(CO)c3c(OC)c(OC)c(OC)cc3n2)cc1`, for which the IC50 in test [1] was 28.4 µM; in test [2], 39.8 µM; in test [3], 8.04 µM; in [7] it was 16.4 µM. Further, the inhibition entry in test [11] was “Active”.

As for `COc1cc2nc(-c3cccc(O)c3)cc(C(=O)O)c2c(OC)c1OC`, the IC50 in [1], in test [2], in test [3] and in test [7] was greater than 100 µM each time.

For `COc1cc(-c2cc(CO)c3c(OC)c(OC)c(OC)cc3n2)ccc1O`, the IC50 in test [1] stood at 52.2 µM; in test [2], 53.9 µM; in test [3], 9.19 µM; in test [7], 49.7 µM.
